Test results taken from ChEMBL document CHEMBL1153396, “Carbonic anhydrase inhibitors. Inhibition of the beta-class enzymes from the fungal pathogens Candida albicans and Cryptococcus neoformans with aliphatic and aromatic carboxylates” (Bioorg Med Chem, 2009).

Tests used:
Carbonic anhydrase 2 = Carbonic anhydrase 2 (Homo sapiens, UniProt P00918); assay: Inhibition of human carbonic anhydrase2
Carbonic anhydrase = target: T1, Carbonic anhydrase (Candida albicans (strain SC5314 / ATCC MYA-2876) (Yeast), UniProt Q5AJ71); assay: Inhibition of Candida albicans Nce103
T1 sequence (Q5AJ71 whole entry): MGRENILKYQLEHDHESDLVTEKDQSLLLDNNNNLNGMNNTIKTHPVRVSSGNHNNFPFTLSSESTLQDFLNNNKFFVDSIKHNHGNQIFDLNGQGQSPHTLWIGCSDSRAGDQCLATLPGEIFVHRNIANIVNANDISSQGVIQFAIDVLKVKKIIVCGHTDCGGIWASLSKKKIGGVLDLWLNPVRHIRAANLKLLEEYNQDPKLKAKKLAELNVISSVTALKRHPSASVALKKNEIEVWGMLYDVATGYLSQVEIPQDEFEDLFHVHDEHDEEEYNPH
In short: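 Recombinant purified C. albicans Nce103. Stopped-flow CO2 hydration assay with phenol red indicator (0.2 mM) read at 557 nm. Tris buffer pH 8.3 with 20 mM Na2SO4 or NaClO4 for ionic strength. CO2 1.7–17 mM. Initial rates over 10–100 s, uncatalyzed rate subtracted. Enzyme and inhibitor preincubated 15 min at room temperature. Ki by non-linear least squares from three assays.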

[1] = Inhibition of Cryptococcus neoformans Can2
In short: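 Recombinant purified Can2. Stopped-flow CO2 hydration assay read with 0.2 mM phenol red at 557 nm, in TRIS pH 8.3 with 20 mM NaClO4 or Na2SO4 for ionic strength. Initial rates followed over 10–100 s, CO2 1.7–17 mM, uncatalyzed rate subtracted. Enzyme and inhibitor preincubated 15 min at room temperature. Ki from non-linear least squares, mean of at least three determinations.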

CCCCC(=O)[O-].[Na+] [SODIUM VALERATE]
Ki (Carbonic anhydrase 2): 257 µM | Ki (Carbonic anhydrase): 94 µM | Ki [1]: 42.8 µM

CCCC(=O)[O-].[Na+] [SODIUM BUTYRATE]
Ki (Carbonic anhydrase 2): 1030 µM | Ki (Carbonic anhydrase): 26.9 µM | Ki [1]: 225 µM

O=C([O-])c1ccccc1.[Na+] [SODIUM BENZOATE]
Ki (Carbonic anhydrase): 24.4 µM | Ki [1]: 1270 µM

O=C(O)c1c(F)c(F)cc(F)c1F
Ki (Carbonic anhydrase): 61.6 µM | Ki [1]: 49.1 µM

O=C([O-])CC(O)(CC(=O)[O-])C(=O)[O-].[Na+].[Na+].[Na+] [SODIUM CITRATE]
Ki (Carbonic anhydrase): 39.1 µM | Ki [1]: 88.6 µM

O=C([O-])C(=O)[O-].[Na+].[Na+] [SODIUM OXALATE]
Ki (Carbonic anhydrase): 37.7 µM | Ki [1]: 67.7 µM

CC(=O)C(=O)O [PYRUVATE SODIUM]
Ki (Carbonic anhydrase): 106 µM | Ki [1]: 787 µM

C[C@H](O)C(=O)[O-].[Na+]
Ki (Carbonic anhydrase 2): 3220 µM | Ki (Carbonic anhydrase): 46.8 µM | Ki [1]: 953 µM

O=C([O-])/C=C\C(=O)[O-].[Na+].[Na+] [SODIUM MALEATE]
Ki (Carbonic anhydrase 2): 989 µM | Ki (Carbonic anhydrase): 8.6 µM | Ki [1]: 8.7 µM

CCC(=O)[O-].[Na+] [SODIUM PROPIONATE]
Ki (Carbonic anhydrase 2): 960 µM | Ki (Carbonic anhydrase): 51.5 µM | Ki [1]: 404 µM

O=C[O-].[Na+] [SODIUM FORMATE]
Ki (Carbonic anhydrase): 35.1 µM | Ki [1]: 53.5 µM

O=C([O-])C[C@H](O)C(=O)[O-].[Na+].[Na+]
Ki (Carbonic anhydrase 2): 1870 µM | Ki (Carbonic anhydrase): 87.7 µM | Ki [1]: 899 µM

CC(=O)[O-].[Na+] [SODIUM ACETATE]
Ki (Carbonic anhydrase): 36 µM | Ki [1]: 7.3 µM

O=C([O-])CC(=O)[O-].[Na+].[Na+] [DISODIUM MALONATE]
Ki (Carbonic anhydrase): 26.3 µM | Ki [1]: 793 µM
